According to ChEMBL document CHEMBL1629690, “Development of hexadecyloxypropyl tenofovir (CMX157) for treatment of infection caused by wild-type and nucleoside/nucleotide-resistant HIV” (Antimicrob Agents Chemother, 2010):

Columns and labels:
[1] = test system: Human immunodeficiency virus 1; assay: Antiviral activity against HIV1 isolate 174 harboring reverse transcriptase M184V mutant gene obtained as site-directed mutant of NL4-3 by phenosense assay relative to wild type; format: functional
How it was run: (§1)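 Recombinant-virus PhenoSense HIV assay run on a panel of 30 NRTI-resistant HIV-1 mutants and two wild-type viruses. Each virus is tested across increasing drug concentrations to give an inhibition curve and EC50. Fold change is the test recombinant EC50 divided by the EC50 of the drug-sensitive wild-type reference virus.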

[2] = test system: Human immunodeficiency virus 1; assay: Antiviral activity against HIV1 isolate 063 harboring reverse transcriptase M41L/D67N/K70R/M184V/L210W/T215Y/K219E mutant gene by phenosense assay; format: functional, organism-based; conditions: Human immunodeficiency virus 1, isolate 063; how it was run: as §1
[3] = test system: Human immunodeficiency virus 1; assay: Antiviral activity against HIV1 isolate 220 harboring reverse transcriptase K70E/M184V mutant gene by phenosense assay; format: functional, organism-based; conditions: Human immunodeficiency virus 1, isolate 220
How it was run: (§2)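 PhenoSense HIV recombinant virus assay: patient-derived HIV-1 with major NRTI resistance mutations tested against increasing drug concentrations to give inhibition curves. EC50 is the concentration giving 50% inhibition. Fold change is the test recombinant EC50 divided by the EC50 of a drug-sensitive wild-type reference virus. Panel of 30 NRTI-resistant isolates plus two wild-type viruses.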

[4] = test system: Human immunodeficiency virus 1; assay: Antiviral activity against HIV1 isolate 185 harboring reverse transcriptase T215Y mutant gene by phenosense assay relative to wild type; format: functional; how it was run: as §1
[5] = test system: Human immunodeficiency virus 1; assay: Antiviral activity against HIV1 isolate 206 harboring reverse transcriptase D67N/K70R mutant gene by phenosense assay; format: functional, organism-based; conditions: Human immunodeficiency virus 1, isolate 206; how it was run: as §2
[6] = test system: Human immunodeficiency virus 1; assay: Antiviral activity against HIV1 isolate 160 harboring reverse transcriptase S68G/V75(I/T)/F77L/Y115F/F116Y /Q151M mutant gene by phenosense assay relative to wild type; format: functional; how it was run: as §1
[7] = test system: Human immunodeficiency virus 1; assay: Antiviral activity against HIV1 isolate 066 harboring reverse transcriptase 184V mutant gene by phenosense assay; format: functional, organism-based; conditions: Human immunodeficiency virus 1, isolate 066; how it was run: as §1
[8] = test system: Human immunodeficiency virus 1; assay: Antiviral activity against HIV1 isolate 206 harboring reverse transcriptase D67N/K70R mutant gene by phenosense assay relative to wild type; format: functional; how it was run: as §2
[9] = test system: Human immunodeficiency virus 1; assay: Antiviral activity against HIV1 isolate 162 harboring reverse transcriptase A62V/V75I/F77L/Y115F/F116Y/Q151M/M184V mutant gene by phenosense assay relative to wild type; format: functional; how it was run: as §1
[10] = test system: Human immunodeficiency virus 1; assay: Antiviral activity against HIV1 isolate 188 harboring reverse transcriptase T215Y/M184V mutant gene by phenosense assay relative to wild type; format: functional; how it was run: as §1
[11] = test system: Human immunodeficiency virus 1; assay: Antiviral activity against HIV1 isolate 203 harboring reverse transcriptase M41L/L210W/T215Y/M184V mutant gene by phenosense assay; format: functional, organism-based; conditions: Human immunodeficiency virus 1, isolate 203; how it was run: as §2
[12] = test system: Human immunodeficiency virus 1; assay: Antiviral activity against HIV1 isolate 194 harboring reverse transcriptase M41L/T215Y/M184V mutant gene by phenosense assay; format: functional, organism-based; conditions: Human immunodeficiency virus 1, isolate 194; how it was run: as §1
[13] = test system: Human immunodeficiency virus 1; assay: Antiviral activity against HIV1 isolate 201 harboring reverse transcriptase M41L/L210W/T215Y mutant gene by phenosense assay relative to wild type; format: functional; how it was run: as §2
[14] = test system: Human immunodeficiency virus 1; assay: Antiviral activity against HIV1 isolate 204 harboring reverse transcriptase M41L/L210W/T215Y/M184V mutant gene by phenosense assay; format: functional, organism-based; conditions: Human immunodeficiency virus 1, isolate 204; how it was run: as §2
[15] = test system: Human immunodeficiency virus 1; assay: Antiviral activity against HIV1 isolate 069 harboring reverse transcriptase D67E/T69SSG/V75M/M184V/L210W/T215Y mutant gene by phenosense assay relative to wild type; format: functional; how it was run: as §1
[16] = test system: Human immunodeficiency virus 1; assay: Antiviral activity against HIV1 isolate 166 harboring reverse transcriptase L74V mutant gene obtained as site-directed mutant of NL4-3 by phenosense assay relative to wild type; format: functional; how it was run: as §1
[17] = test system: Human immunodeficiency virus 1; assay: Antiviral activity against HIV1 isolate 217 harboring reverse transcriptase D67N/K70E/M184V mutant gene by phenosense assay; format: functional, organism-based; conditions: Human immunodeficiency virus 1, isolate 217; how it was run: as §2
[18] = test system: Human immunodeficiency virus 1; assay: Antiviral activity against HIV1 isolate 203 harboring reverse transcriptase M41L/L210W/T215Y/M184V mutant gene by phenosense assay relative to wild type; format: functional; how it was run: as §2
[19] = test system: Human immunodeficiency virus 1; assay: Antiviral activity against HIV1 isolate 211 harboring reverse transcriptase D67N/K70R/T215F/K219E/M184V mutant gene by phenosense assay; format: functional, organism-based; conditions: Human immunodeficiency virus 1, isolate 211; how it was run: as §2
[20] = test system: Human immunodeficiency virus 1; assay: Antiviral activity against HIV1 isolate 069 harboring reverse transcriptase D67E/T69SSG/V75M/M184V/L210W/T215Y mutant gene by phenosense assay; format: functional, organism-based; conditions: Human immunodeficiency virus 1, isolate 069; how it was run: as §1
[21] = test system: Human immunodeficiency virus 1; assay: Antiviral activity against HIV1 isolate 066 harboring reverse transcriptase 184V mutant gene by phenosense assay relative to wild type; format: functional; how it was run: as §1
[22] = test system: Human immunodeficiency virus 1; assay: Antiviral activity against HIV1 isolate 194 harboring reverse transcriptase M41L/T215Y/M184V mutant gene by phenosense assay relative to wild type; format: functional; how it was run: as §1
[23] = test system: Human immunodeficiency virus 1; assay: Antiviral activity against HIV1 isolate 153 harboring reverse transcriptase L74V mutant gene by phenosense assay relative to wild type; format: functional; how it was run: as §1
[24] = test system: Human immunodeficiency virus 1; assay: Antiviral activity against HIV1 isolate 201 harboring reverse transcriptase M41L/L210W/T215Y mutant gene by phenosense assay; format: functional, organism-based; conditions: Human immunodeficiency virus 1, isolate 201; how it was run: as §1
[25] = test system: Human immunodeficiency virus 1; assay: Antiviral activity against HIV1 isolate 166 harboring reverse transcriptase L74V mutant gene obtained as site-directed mutant of NL4-3 by phenosense assay; format: functional, organism-based; conditions: Human immunodeficiency virus 1, isolate 166; how it was run: as §1
[26] = test system: Human immunodeficiency virus 1; assay: Antiviral activity against HIV1 isolate 063 harboring reverse transcriptase M41L/D67N/K70R/M184V/L210W/T215Y/K219E mutant gene by phenosense assay relative to wild type; format: functional; how it was run: as §1
[27] = test system: Human immunodeficiency virus 1; assay: Antiviral activity against HIV1 isolate 204 harboring reverse transcriptase M41L/L210W/T215Y/M184V mutant gene by phenosense assay relative to wild type; format: functional; how it was run: as §2
[28] = test system: Human immunodeficiency virus 1; assay: Antiviral activity against HIV1 isolate 200 harboring reverse transcriptase M41L/L210W/T215Y mutant gene by phenosense assay; format: functional, organism-based; conditions: Human immunodeficiency virus 1, isolate 200; how it was run: as §1
[29] = test system: Human immunodeficiency virus 1; assay: Antiviral activity against HIV1 isolate 220 harboring reverse transcriptase K70E/M184V mutant gene by phenosense assay relative to wild type; format: functional; how it was run: as §2
[30] = test system: Human immunodeficiency virus 1; assay: Antiviral activity against HIV1 isolate 215 harboring reverse transcriptase D67N/K70E mutant gene by phenosense assay relative to wild type; format: functional; how it was run: as §2
[31] = test system: Human immunodeficiency virus 1; assay: Antiviral activity against HIV1 isolate 180 harboring reverse transcriptase K65R mutant gene obtained as site-directed mutant of NL4-3 by phenosense assay; format: functional, organism-based; conditions: Human immunodeficiency virus 1, isolate 180; how it was run: as §1
[32] = test system: Human immunodeficiency virus 1; assay: Antiviral activity against HIV1 isolate 212 harboring reverse transcriptase L210W/T215Y mutant gene by phenosense assay relative to wild type; format: functional; how it was run: as §2
[33] = test system: Human immunodeficiency virus 1; assay: Antiviral activity against HIV1 isolate 058 harboring reverse transcriptase M41L/D67N/K70R/L210W/T215F/K219Q mutant gene by phenosense assay relative to wild type; format: functional; how it was run: as §1
[34] = test system: Human immunodeficiency virus 1; assay: Antiviral activity against HIV1 isolate 057 expressing wild type reverse transcriptase gene by phenosense assay; format: functional, organism-based; conditions: Human immunodeficiency virus 1, isolate 057
How it was run: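 In the PhenoSense recombinant virus assay, virus was tested against increasing drug concentrations. EC50 came from the inhibition curve and was compared with a drug-sensitive reference virus.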

[35] = test system: Human immunodeficiency virus 1; assay: Antiviral activity against HIV1 isolate 185 harboring reverse transcriptase T215Y mutant gene by phenosense assay; format: functional, organism-based; conditions: Human immunodeficiency virus 1, isolate 185; how it was run: as §1

Row | SMILES | fold change (FC) [1] | EC50 [2] | EC50 [3] | fold change (FC) [4] | EC50 [5] | fold change (FC) [6] | EC50 [7] | fold change (FC) [8] | fold change (FC) [9] | fold change (FC) [10] | EC50 [11] | EC50 [12] | fold change (FC) [13] | EC50 [14] | fold change (FC) [15] | fold change (FC) [16] | EC50 [17] | fold change (FC) [18] | EC50 [19] | EC50 [20] | other results
1 | O=c1[nH]cnc2c1ncn2[C@H]1CC[C@@H](CO)O1 [DIDANOSINE] | 1.2 | 11 µM | 9.9 µM | 1.1 | 6.6 µM | 12 | 7.6 µM | 1.2 | 11 | 1.4 | 8.2 µM | 10 µM | 1.1 | 8.6 µM | 4.4 | 1.5 | 7.3 µM | 1.5 | 8.7 µM | 24 µM | fold change (FC) [21]: 1.4; fold change (FC) [22]: 1.8; fold change (FC) [23]: 1.6; EC50 [24]: 5.9 µM; EC50 [25]: 8.1 µM; fold change (FC) [26]: 2.1; fold change (FC) [27]: 1.6; EC50 [28]: 7.5 µM; fold change (FC) [29]: 1.8; fold change (FC) [30]: 1.4; EC50 [31]: 11 µM; fold change (FC) [32]: 1; fold change (FC) [33]: 1.6; EC50 [34]: 5.6 µM; EC50 [35]: 6.3 µM
2 | Nc1nc(=O)n([C@@H]2CS[C@H](CO)O2)cc1F [EMTRICITABINE] | >88 | > 100 µM | > 100 µM | 2.3 | 3.3 µM | 30 | > 100 µM | 2.9 | >88 | >88 | > 100 µM | > 100 µM | 1.9 | > 100 µM | >88 | 1.5 | > 100 µM | >88 | > 100 µM | > 100 µM | fold change (FC) [21]: >88; fold change (FC) [22]: >88; fold change (FC) [23]: 1.9; EC50 [24]: 2.2 µM; EC50 [25]: 1.7 µM; fold change (FC) [26]: >88; fold change (FC) [27]: >88; EC50 [28]: 4.2 µM; fold change (FC) [29]: >88; fold change (FC) [30]: 3; EC50 [31]: 13 µM; fold change (FC) [32]: 2.3; fold change (FC) [33]: 5; EC50 [34]: 1.6 µM; EC50 [35]: 2.6 µM
